# Experimental data published in publication PMC10085944 (Clinical Pharmacokinetics, 2023).
# Where two headings read alike, the source gives them in different places.
# What was measured:
# [1] = SBS patients; dose reduction by 50% recommended; cited from earlier work
# [2] = cited from earlier work
# [3] = SC; slow release of M1 and M2 from the SC depot; cited from earlier work
# [4] = Safety and tolerability assessment in the Phase 1 renal impairment trial; assay type: in vivo, human
# Procedure, shortened: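 Subjects admitted the day before a single 10 mg SC abdominal dose, kept on site for the first 3 days, then seen as outpatients daily to Day 8, with follow-up on Day 11. Ongoing monitoring covered AE recording (MedDRA preferred terms), vital signs, 12-lead ECGs, clinical laboratory tests, physical examinations and injection-site reactions.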
substance,measurement,setting,value
teduglutide,AUC0–∞ and Cmax in moderate or severe renal impairment/ESRD,[1],elevated
same,half-life,[2]; teduglutide,approximately 2 h
native GLP-2: 33-amino acid intestinal growth factor secreted in response to nutrient intake,half-life,"[2]; native GLP-2, in vivo",5 to 7 min
Glepaglutide,effective half-life,[3],88.3 h
same,"serious AEs, deaths, or AEs leading to trial withdrawal","[4]; 16 subjects, single SC dose glepaglutide 10 mg","no serious AEs, deaths, or AEs leading to trial withdrawal"
same,total number of AEs (all non-serious and mild),"[4]; reported in 3 of 16 subjects, single SC dose 10 mg",6
same,overall safety and tolerability,"[4]; single SC dose 10 mg, normal renal function and severe renal impairment or ESRD",safe and well tolerated
